The source of these data is PubChem BioAssay AID2465 (Broad Institute, 2010).

“And” between values parts separate entries of the source, which are not always exact repeats. Equal values may be shown once. Screen size: about 24,000 compounds; fewer than 10 were called active. The list is a sample of the results. Values without a mark were called inactive. Rule as the data show it: active = caspase activation above about 5.9%; inconclusive = no clear call, values can overlap the other calls; inactive = below about 2.2%.

This assay can be described thus: A1 inhibitors via caspase activation, primary screen, cell-based, luminescence, HTS, two replicates (AID 2465). The note with it: MEF A1-2A-BIM cells, caspase-Glo luminescence, 3 h; active compounds read high; percent of clofoctol response, DMSO zero; concentration not given here. Summed up:
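Material: A1-2A-BIM-expressing MEF cells. Buffer or medium: RPMI-1640 plus 10% FBS. Incubation: cells settled overnight, compound exposure 3 h at 37 °C, 5% CO2. Signal: Caspase-Glo 3/7 luminescence, 1 h at room temperature.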
As to `COc1ccc(S(=O)(=O)Nc2ccc3c(c2)C(=O)N([C@@H](C)CO)C[C@H](C)[C@H](CN(C)S(=O)(=O)c2c(C)noc2C)OCCCC[C@@H](C)O3)cc1`, the caspase activation is 0.0111%.

For the molecule `C[C@@H]1CCCCO[C@@H](CN(C)C(=O)NC2CCCCC2)[C@H](C)CN([C@H](C)CO)C(=O)c2cc(NC(=O)c3ccccc3)ccc2O1`, the caspase activation was 0.223%.

Regarding `C[C@H]1CN([C@@H](C)CO)C(=O)c2cccc(NS(=O)(=O)c3ccc(Cl)cc3)c2O[C@@H]1CN(C)Cc1ccc(Oc2ccccc2)cc1`, the caspase activation was 1%.

On to `C[C@H](CO)N1C[C@H](C)[C@H](CN(C)Cc2ccc(C(=O)O)cc2)Oc2ccc(NS(=O)(=O)c3cn(C)cn3)cc2CC1=O`, for which the caspase activation is -0.00308%.

`C[C@@H]1CN([C@H](C)CO)C(=O)Cc2cc(NC(=O)c3ccncc3)ccc2O[C@H]1CN(C)S(=O)(=O)c1cccs1`: the caspase activation is 0.361%.

Take `COc1ccc(CN(C)C[C@@H]2OCCCC[C@@H](C)Oc3ccc(NS(=O)(=O)c4ccc(C)cc4)cc3C(=O)N([C@@H](C)CO)C[C@H]2C)cc1`: the caspase activation is 0.1%.

Take `Cc1noc(C)c1S(=O)(=O)Nc1ccc2c(c1)C(=O)N([C@H](C)CO)C[C@H](C)[C@H](CN(C)C(=O)NC1CCCCC1)OCCCC[C@H](C)O2`: the caspase activation was -1.41%.

`O=C(N/N=C/[C@H](O)[C@@H](O)[C@H](O)[C@H](O)CO)c1ccccc1O`: the caspase activation was -0.678%.

For the molecule `C[C@H]1CCCCO[C@H](CN(C)C(=O)Nc2ccc3c(c2)OCO3)[C@@H](C)CN([C@@H](C)CO)C(=O)c2cc(NC(=O)Nc3ccccc3)ccc2O1`, the caspase activation was 0.0515%.

`C[C@H]1CN([C@@H](C)CO)C(=O)c2cccc(NC(=O)Nc3ccccc3)c2O[C@@H]1CN(C)C(=O)Nc1cccc2ccccc12`: the caspase activation was -0.864%.

Consider `[N-]=[N+]=NC[C@H](Cc1ccccc1)NC(=O)Nc1ccccc1`, for which the caspase activation is -3.77% and 0.143%.

As to `COc1ccc(S(=O)(=O)Nc2ccc3c(c2)C(=O)N([C@H](C)CO)C[C@H](C)[C@@H](CN(C)Cc2ccccc2)OCCCC[C@@H](C)O3)cc1`, the caspase activation is 0.258%.

Turning to `Cc1cccc(S(=O)(=O)N(C)C[C@H]2OCc3cnnn3CCCC(=O)N([C@@H](C)CO)C[C@H]2C)c1`, the caspase activation is -0.906%.

Take `COc1ccc(S(=O)(=O)Nc2ccc3c(c2)C(=O)N([C@@H](C)CO)C[C@@H](C)[C@H](CN(C)C(=O)Nc2ccc(C(F)(F)F)cc2)OCCCC[C@@H](C)O3)cc1`: the caspase activation was -0.653%.

Take `C[C@@H]1CCCCO[C@@H](CN(C)S(=O)(=O)c2ccccc2)[C@H](C)CN([C@H](C)CO)C(=O)c2cc(NC(=O)Nc3ccc4c(c3)OCO4)ccc2O1`: the caspase activation is -1.23%.

For `C[C@H]1CN([C@@H](C)CO)C(=O)c2cc(N(C)C)ccc2O[C@@H]1CN(C)S(=O)(=O)c1ccc(Cl)cc1`, the caspase activation is -0.761%.

As for `C[C@H]1CCCCO[C@@H](CN(C)S(=O)(=O)c2ccc(Cl)cc2)[C@@H](C)CN([C@@H](C)CO)C(=O)c2cc(NS(=O)(=O)c3cn(C)cn3)ccc2O1`, the caspase activation was -0.712%.

`C[C@@H]1CN([C@H](C)CO)C(=O)c2cc(NS(=O)(=O)c3ccc(F)cc3)ccc2O[C@@H]1CN(C)S(C)(=O)=O`: the caspase activation was -0.125%.

For the molecule `COc1ccc(S(=O)(=O)N(C)C[C@@H]2OCCCC[C@@H](C)Oc3ccc(NC(=O)CCCN(C)C)cc3C(=O)N([C@@H](C)CO)C[C@@H]2C)cc1`, the caspase activation is 0.265%.

As to `COc1ccc(S(=O)(=O)Nc2ccc3c(c2)C(=O)N([C@H](C)CO)C[C@@H](C)[C@H](CN(C)S(=O)(=O)c2ccc(Cl)cc2)OCCCC[C@@H](C)O3)cc1`, the caspase activation is -1.08%.

`C[C@@H]1CCCCO[C@@H](CN(C)Cc2ccc(C(F)(F)F)cc2)[C@H](C)CN([C@H](C)CO)C(=O)c2cc(NS(=O)(=O)c3ccc(F)cc3)ccc2O1`: the caspase activation is -0.24%.

With `COc1ccc(NC(=O)Nc2ccc3c(c2)C(=O)N([C@H](C)CO)C[C@H](C)[C@@H](CN(C)Cc2ccccc2)OCCCC[C@H](C)O3)cc1`, the caspase activation is 0.0689%.

As to `C[C@@H]1CCCCO[C@H](CN(C)C(=O)Nc2cccc3ccccc23)[C@@H](C)CN([C@@H](C)CO)C(=O)c2cc(NC(=O)Nc3ccc(F)cc3)ccc2O1`, the caspase activation is 0.273%.

For `Cc1noc(C)c1NC(=O)N(C)C[C@@H]1Oc2c(NC(=O)CCCCCC(=O)Nc3ccccc3N)cccc2C(=O)N([C@H](C)CO)C[C@@H]1C`, the caspase activation was 1.76%.

On to `C[C@H](CO)N1C[C@H](C)[C@H](CN(C)Cc2ccccc2)OCCCC[C@H](C)Oc2ccc(NC(=O)Cc3ccccc3)cc2C1=O`, for which the caspase activation is -0.193%.

Take `C[C@@H]1CN([C@@H](C)CO)C(=O)c2cccc(NC(=O)CCCCCC(=O)Nc3ccccc3N)c2O[C@H]1CN(C)C(=O)Nc1ccccc1`: the caspase activation is 0.335%.

`Cc1noc(C)c1S(=O)(=O)N(C)C[C@H]1OCCCC[C@H](C)Oc2ccc(NC(=O)c3ccccc3)cc2C(=O)N([C@@H](C)CO)C[C@H]1C`: the caspase activation was -0.984%.

For `C[C@@H]1CN([C@H](C)CO)C(=O)c2cc(NC(=O)CCCN(C)C)ccc2O[C@H]1CN(C)S(=O)(=O)c1ccc(Cl)cc1`, the caspase activation was -1.33%.

Take `C[C@@H]1CCCCO[C@H](CN(C)C(=O)CCCN(C)C)[C@H](C)CN([C@@H](C)CO)C(=O)c2cc(NS(=O)(=O)c3ccc(Cl)cc3)ccc2O1`: the caspase activation was 0.532%.

With `COc1ccc(NC(=O)Nc2ccc3c(c2)CC(=O)N([C@@H](C)CO)C[C@@H](C)[C@H](CN(C)C(=O)NC2CCCCC2)O3)cc1`, the caspase activation was -1.36%.

As to `COc1ccc(S(=O)(=O)N(C)C[C@H]2Oc3c(NS(=O)(=O)c4ccc(F)cc4)cccc3C(=O)N([C@H](C)CO)C[C@H]2C)cc1`, the caspase activation was -0.361%.

`COC(=O)CCCCCCC(=O)N/N=C/c1ccc(I)cc1`: the caspase activation is 0.387%.

As for `C[C@@H]1CN([C@H](C)CO)C(=O)c2cc(NC(=O)Nc3ccc(C(F)(F)F)cc3)ccc2O[C@@H](C)CCCCO[C@@H]1CN(C)Cc1ccc(C(F)(F)F)cc1`, the caspase activation is 0.82%.
